Measured values collected from several papers.
Protocols differ between the studies behind these lines.
CDK4 with cyclin D1: Cyclin-dependent kinase 4, with cyclin D1 (CDK4, Homo sapiens, UniProt P11802)
CDK4 with cyclin D3: Cyclin-dependent kinase 4, with cyclin D3 (CDK4, Homo sapiens, UniProt P11802)
CDK4: Cyclin-dependent kinase 4 (CDK4, Homo sapiens, UniProt P11802)

F[C@@H]1CCN(c2nccc(-c3cnn4ncccc34)n2)C1  remaining binding (CDK4 with cyclin D1; binding; 1 µM): 100%
Cc1nccc(COC(=O)N2C[C@@H]3[C@@H](CNC(=O)c4ccc5[nH]nnc5c4)[C@@H]3C2)n1  remaining binding (CDK4 with cyclin D1; cell-free assay, competition with immobilised ligand; 1 µM): 90%
O=C1Nc2ccc(Cl)cc2C1=Cc1cc(Cl)c(O)c(Cl)c1  remaining signal (CDK4 with cyclin D3; cell-free assay; 0.5 µM): 94.8%
Cc1cnc(NC2CCOCC2)nc1-n1cnc(C(=O)NC(CN)c2cc(F)cc(Cl)c2)c1 (stereo not drawn)  remaining activity (CDK4 with cyclin D3; enzyme activity, inhibitor, radiometric; 1 µM): 6%
O=C(c1ccccc1F)[C@H]1Cc2c(cc([N+](=O)[O-])cc2[N+](=O)[O-])[C@H](O)[C@]12C(=O)Nc1ccccc12  inhibition (CDK4; cell-free assay, inhibitor, TR-FRET; 1 µM): 29.3%
COc1ccc(OC)c2c(=S)c3ccccc3[nH]c12  remaining signal (CDK4 with cyclin D3; cell-free assay; 0.5 µM): 95.5%
Cc1cc(NC(=O)c2cccc3cc(-c4cccc5[nH]nc(N)c45)ccc23)ccc1F  activity vs control (CDK4 with cyclin D3; enzyme activity, inhibitor; 0.1 µM): 89%
O=C(Nc1cnn(-c2csc(C(=O)NC3COC3)c2)c1)Nc1c(F)cccc1Cl  remaining activity (CDK4 with cyclin D3; enzyme activity, inhibitor; 5 µM): 79.4%
CCCCN(CCCC)C(=O)CN1C[C@@H](c2cc(OC)c3c(c2)OCO3)[C@H](C(=O)O)[C@H]1CC(C)(C)CCC  remaining binding (CDK4 with cyclin D3; cell-free assay, competition with immobilised ligand; 1 µM): 92.7%
Oc1cccc(-c2nc(N3CCOCC3)c3oc4ncccc4c3n2)c1  remaining signal (CDK4 with cyclin D1; cell-free assay; 0.5 µM): 102%
CCOCCn1cc(C(=O)Nc2ccc(-n3nc(-c4cccnc4)cc3C(F)(F)F)cn2)ccc1=O  remaining binding (CDK4; cell-free assay, competition with immobilised ligand; 1 µM): 87%
C[C@H]1CCN(c2nccc(-c3cnn4ncccc34)n2)C1  remaining binding (CDK4 with cyclin D1; binding; 1 µM): 80%
Cc1sc(C(=O)NC2COC2)cc1-n1cc(NC(=O)Nc2c(F)cccc2Cl)cn1  remaining activity (CDK4 with cyclin D3; enzyme activity, inhibitor; 10 µM): 96.5%
C[C@@H]1CCN(C(=O)CC#N)C[C@@H]1N(C)c1ncnc2[nH]ccc12  remaining signal (CDK4 with cyclin D3; cell-free assay, inhibitor; 0.5 µM): 99.9%
CC(C)(C)c1nc2c(s1)c1nc(N)ncc1c1ccc(NS(=O)(=O)c3c(F)cccc3F)c(F)c12  remaining activity (CDK4 with cyclin D1; enzyme activity, inhibitor, radiometric; 1 µM): 88%
Nc1nc(Nc2ccc(S(N)(=O)=O)cc2)sc1C(=O)c1ccccc1[N+](=O)[O-]  inhibition (CDK4; enzyme activity, inhibitor; 0.1 µM): 87%
O=C(Nc1cnn(-c2csc(C(=O)NC3COC3)c2)c1)Nc1ccccc1Cl  remaining activity (CDK4 with cyclin D1; enzyme activity, inhibitor; 5 µM): 92.2%
Cc1ccc(NC(=O)c2ccc(C)c(C(F)(F)F)c2)cc1C#Cc1nn(C2CCC(O)CC2)c2ncnc(N)c12 (stereo not drawn)  remaining signal (CDK4 with cyclin D3; cell-free assay; 10 µM): 86%
CC1CCCN1c1nccc(-c2cnn3ncccc23)n1 (stereo not drawn)  remaining binding (CDK4; binding; 1 µM): 100%
CCN(CC)CCNC(=O)c1c(C)[nH]c(/C=C2\C(=O)Nc3ccc(F)cc32)c1C  remaining signal (CDK4 with cyclin D3; cell-free assay; 0.5 µM): 93%
O=C(NCc1ncc(C(F)(F)F)cc1Cl)c1ccc2c(c1)C1(CCS(=O)(=O)CC1)[C@H](C1CC1)N2S(=O)(=O)c1ccc(F)cc1  remaining binding (CDK4 with cyclin D3; cell-free assay, competition with immobilised ligand; 1 µM): 88%
CN(CCCC(F)(F)F)c1nccc(-c2cnn3ncccc23)n1  remaining binding (CDK4; binding; 1 µM): 100%
O=C1NC(=O)c2cc(Nc3ccc(F)cc3)c(Nc3ccc(F)cc3)cc21  remaining signal (CDK4 with cyclin D3; cell-free assay; 0.5 µM): 99%
CN1CCN(c2cnc3c(C4CCN(C(=O)c5ccc(OC(F)(F)F)cc5N)CC4)ncnc3c2)CC1  remaining binding (CDK4; cell-free assay, competition with immobilised ligand; 1 µM): 100%
Cc1cnn2ncc(-c3ccnc(N(C)C)n3)c2c1  remaining binding (CDK4 with cyclin D3; binding; 1 µM): 83%
COc1ccc(C(=O)[C@H]2Cc3c(cc([N+](=O)[O-])cc3[N+](=O)[O-])[C@@H](O)[C@@]23C(=O)Nc2ccccc23)cc1  inhibition (CDK4; cell-free assay, inhibitor, TR-FRET; 1 µM): 39.3%
CN(c1nccc(-c2cnn3ncccc23)n1)C1CC1  remaining binding (CDK4 with cyclin D1; binding; 1 µM): 100%
O=C(c1ccccc1)[C@H]1Cc2c(cc([N+](=O)[O-])cc2[N+](=O)[O-])[C@H](O)[C@]12C(=O)Nc1ccccc12  inhibition (CDK4; cell-free assay, inhibitor, TR-FRET; 1 µM): 30.8%
Nc1ncnc2occ(-c3ccc(NC(=O)Nc4cc(C(F)(F)F)ccc4F)cc3)c12  remaining signal (CDK4; cell-free assay, inhibitor; 20 µM): 29%
COc1cccc(CNC(=O)c2nc3scc(COCc4ccc(C(=O)O)cc4)c3c(=O)[nH]2)c1  remaining binding (CDK4 with cyclin D3; cell-free assay, competition with immobilised ligand; 1 µM): 91.1%
COc1cc2c(cc1OC)-c1[nH]nc(Nc3cccc(F)c3)c1C2  remaining signal (CDK4 with cyclin D1; cell-free assay; 0.5 µM): 93.9%
CO[C@@H](C)c1c(Nc2ccc([C@@H](N(C)C(=O)C3CCS(=O)(=O)CC3)C(F)(F)F)cc2)cnc2cc(Cl)nn12  remaining binding (CDK4 with cyclin D1; cell-free assay, competition with immobilised ligand; 1 µM): 100%
N[C@H]1CCN(c2nccc(-c3cnn4ncccc34)n2)C1  remaining binding (CDK4 with cyclin D1; binding; 1 µM): 100%
O=C(c1ccc(Br)cc1)[C@H]1Cc2c(cc([N+](=O)[O-])cc2[N+](=O)[O-])[C@@H](O)[C@@]12C(=O)Nc1ccccc12  inhibition (CDK4; cell-free assay, inhibitor, TR-FRET; 1 µM): 29.5%
CC(C)(O)[C@H]1CC[C@H](Nc2ccc3ncc(-c4cccc(C(F)(F)F)c4)n3n2)CC1  remaining activity (CDK4 with cyclin D1; enzyme activity, inhibitor; 1 µM): 90.5%
O=C(c1ccc(Cl)c(Cl)c1)[C@H]1Cc2c(cc([N+](=O)[O-])cc2[N+](=O)[O-])[C@H](O)[C@]12C(=O)Nc1ccccc12  inhibition (CDK4; cell-free assay, inhibitor, TR-FRET; 1 µM): 18.5%
CC1=C(C#N)C(c2ccc3c(c2)c(NC(=O)c2ccccc2C)nn3C)C(C#N)=C(C)N1  remaining binding (CDK4 with cyclin D3; cell-free assay, competition with immobilised ligand; 1 µM): 79%
N#CCCc1ccc2c(c1)-c1[nH]c3ccc([N+](=O)[O-])cc3c1CC(=O)N2  remaining signal (CDK4 with cyclin D3; cell-free assay; 0.5 µM): 25.9%
O=C(c1ccc(F)cc1)[C@H]1Cc2c(cc([N+](=O)[O-])cc2[N+](=O)[O-])[C@@H](O)[C@@]12C(=O)Nc1ccccc12  inhibition (CDK4; cell-free assay, inhibitor, TR-FRET; 1 µM): 48.2%
